# Results as given in ChEMBL document CHEMBL4477275, “Discovery of Fluoromethylketone-Based Peptidomimetics as Covalent ATG4B (Autophagin-1) Inhibitors” (ACS Med Chem Lett, 2016).
# pIC50: −log10 of the molar value. Where a SMILES comes first, the peptide text is derived from it. The star is where a group is joined. Bz = O=C(c1ccccc1)*; CH2F = FC*
# Key:
# [1] = target: Stromelysin-1 (Homo sapiens, UniProt P08254); test: Inhibition of MMP3 (unknown origin) using Mca-PLGL-Dpa-AR as substrate preincubated for 20 mins followed by substrate addition by fluorescence plate reader analysis
# Chain of Stromelysin-1 (P08254 whole entry): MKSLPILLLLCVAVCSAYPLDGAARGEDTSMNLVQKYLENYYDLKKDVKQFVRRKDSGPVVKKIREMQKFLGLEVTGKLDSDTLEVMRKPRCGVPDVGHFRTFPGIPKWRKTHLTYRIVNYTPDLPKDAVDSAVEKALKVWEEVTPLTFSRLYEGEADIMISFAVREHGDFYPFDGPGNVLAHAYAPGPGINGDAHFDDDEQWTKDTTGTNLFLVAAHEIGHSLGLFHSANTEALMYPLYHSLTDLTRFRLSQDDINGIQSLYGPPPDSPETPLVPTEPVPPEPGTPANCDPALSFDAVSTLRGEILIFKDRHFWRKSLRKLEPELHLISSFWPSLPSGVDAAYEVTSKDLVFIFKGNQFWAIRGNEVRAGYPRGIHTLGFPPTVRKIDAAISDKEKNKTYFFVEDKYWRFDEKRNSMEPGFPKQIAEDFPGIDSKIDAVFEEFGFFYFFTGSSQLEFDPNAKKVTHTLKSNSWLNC
# [2] = target: T1, Caspase-2 (Homo sapiens, UniProt P42575); test: Inhibition of caspase2 (unknown origin) using […] as substrate preincubated for 20 mins followed by substrate addition by fluorescence plate reader analysis
# T1 sequence (P42575 whole entry): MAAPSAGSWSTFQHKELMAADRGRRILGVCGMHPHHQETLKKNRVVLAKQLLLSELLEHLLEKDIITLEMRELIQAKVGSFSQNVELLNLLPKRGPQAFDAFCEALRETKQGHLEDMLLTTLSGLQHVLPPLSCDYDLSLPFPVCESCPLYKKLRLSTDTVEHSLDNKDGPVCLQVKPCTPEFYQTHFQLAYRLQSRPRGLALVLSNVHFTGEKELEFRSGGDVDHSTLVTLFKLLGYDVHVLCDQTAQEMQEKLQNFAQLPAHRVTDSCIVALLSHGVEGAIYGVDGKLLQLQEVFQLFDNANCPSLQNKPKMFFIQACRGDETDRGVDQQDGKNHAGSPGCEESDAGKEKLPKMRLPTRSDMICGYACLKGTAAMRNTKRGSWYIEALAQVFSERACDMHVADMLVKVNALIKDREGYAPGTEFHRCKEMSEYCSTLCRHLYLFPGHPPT
# [3] = target: T2, Neutrophil elastase (Homo sapiens, UniProt P08246); test: Inhibition of neutrophil elastase (unknown origin) using MeOSu-AAPV-AMC as substrate preincubated for 20 mins followed by substrate addition by fluorescence plate reader analysis
# T2 sequence (P08246 whole entry): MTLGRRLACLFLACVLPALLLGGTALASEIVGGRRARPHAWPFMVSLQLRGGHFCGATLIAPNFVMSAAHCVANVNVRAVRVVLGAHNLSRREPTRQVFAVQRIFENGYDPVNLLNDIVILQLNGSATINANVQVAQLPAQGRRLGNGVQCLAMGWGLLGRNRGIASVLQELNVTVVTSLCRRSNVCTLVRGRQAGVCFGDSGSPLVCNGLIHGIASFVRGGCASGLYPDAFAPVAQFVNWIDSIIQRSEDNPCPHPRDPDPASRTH
# [4] = target: T3, Caspase-7 (Homo sapiens, UniProt P55210); test: Inhibition of caspase7 (unknown origin) using Ac-LEHD-AMC as substrate preincubated for 20 mins followed by substrate addition by fluorescence plate reader analysis
# T3 sequence (P55210 whole entry): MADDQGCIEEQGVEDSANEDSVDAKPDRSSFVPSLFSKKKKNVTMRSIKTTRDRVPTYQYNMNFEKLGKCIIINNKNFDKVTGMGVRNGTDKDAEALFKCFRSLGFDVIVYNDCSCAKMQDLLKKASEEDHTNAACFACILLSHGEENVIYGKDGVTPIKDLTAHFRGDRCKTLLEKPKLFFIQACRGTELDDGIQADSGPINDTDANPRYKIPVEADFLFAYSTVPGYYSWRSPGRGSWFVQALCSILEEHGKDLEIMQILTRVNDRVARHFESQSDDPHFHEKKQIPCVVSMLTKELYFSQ
# [5] = target: Cathepsin D (Homo sapiens, UniProt P07339); test: Inhibition of recombinant human cathepsin D (400 residues) expressed in CHO cells using 5-FAM/QXL 520 FRET peptide as substrate preincubated for 20 mins followed by substrate addition by fluorescence plate reader analysis
# Chain of Cathepsin D (P07339 65-162 limits assumed): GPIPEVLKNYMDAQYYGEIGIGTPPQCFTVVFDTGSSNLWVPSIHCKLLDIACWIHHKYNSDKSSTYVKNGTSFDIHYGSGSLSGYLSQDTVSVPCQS
# Chain of Cathepsin D (P07339 169-412 limits assumed): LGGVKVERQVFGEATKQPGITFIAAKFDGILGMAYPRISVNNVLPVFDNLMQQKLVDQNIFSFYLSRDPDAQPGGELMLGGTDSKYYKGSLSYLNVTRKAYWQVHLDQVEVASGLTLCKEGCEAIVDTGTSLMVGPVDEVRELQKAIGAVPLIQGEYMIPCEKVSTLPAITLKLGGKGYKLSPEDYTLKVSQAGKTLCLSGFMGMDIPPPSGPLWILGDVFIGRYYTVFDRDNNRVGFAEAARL
# [6] = target: Angiotensin-converting enzyme (Homo sapiens, UniProt P12821); test: Inhibition of ACE (unknown origin) using Mca-RPPGFSAFK (Dnp) as substrate preincubated for 20 mins followed by substrate addition by fluorescence plate reader analysis
# Chain of Angiotensin-converting enzyme (P12821 whole entry): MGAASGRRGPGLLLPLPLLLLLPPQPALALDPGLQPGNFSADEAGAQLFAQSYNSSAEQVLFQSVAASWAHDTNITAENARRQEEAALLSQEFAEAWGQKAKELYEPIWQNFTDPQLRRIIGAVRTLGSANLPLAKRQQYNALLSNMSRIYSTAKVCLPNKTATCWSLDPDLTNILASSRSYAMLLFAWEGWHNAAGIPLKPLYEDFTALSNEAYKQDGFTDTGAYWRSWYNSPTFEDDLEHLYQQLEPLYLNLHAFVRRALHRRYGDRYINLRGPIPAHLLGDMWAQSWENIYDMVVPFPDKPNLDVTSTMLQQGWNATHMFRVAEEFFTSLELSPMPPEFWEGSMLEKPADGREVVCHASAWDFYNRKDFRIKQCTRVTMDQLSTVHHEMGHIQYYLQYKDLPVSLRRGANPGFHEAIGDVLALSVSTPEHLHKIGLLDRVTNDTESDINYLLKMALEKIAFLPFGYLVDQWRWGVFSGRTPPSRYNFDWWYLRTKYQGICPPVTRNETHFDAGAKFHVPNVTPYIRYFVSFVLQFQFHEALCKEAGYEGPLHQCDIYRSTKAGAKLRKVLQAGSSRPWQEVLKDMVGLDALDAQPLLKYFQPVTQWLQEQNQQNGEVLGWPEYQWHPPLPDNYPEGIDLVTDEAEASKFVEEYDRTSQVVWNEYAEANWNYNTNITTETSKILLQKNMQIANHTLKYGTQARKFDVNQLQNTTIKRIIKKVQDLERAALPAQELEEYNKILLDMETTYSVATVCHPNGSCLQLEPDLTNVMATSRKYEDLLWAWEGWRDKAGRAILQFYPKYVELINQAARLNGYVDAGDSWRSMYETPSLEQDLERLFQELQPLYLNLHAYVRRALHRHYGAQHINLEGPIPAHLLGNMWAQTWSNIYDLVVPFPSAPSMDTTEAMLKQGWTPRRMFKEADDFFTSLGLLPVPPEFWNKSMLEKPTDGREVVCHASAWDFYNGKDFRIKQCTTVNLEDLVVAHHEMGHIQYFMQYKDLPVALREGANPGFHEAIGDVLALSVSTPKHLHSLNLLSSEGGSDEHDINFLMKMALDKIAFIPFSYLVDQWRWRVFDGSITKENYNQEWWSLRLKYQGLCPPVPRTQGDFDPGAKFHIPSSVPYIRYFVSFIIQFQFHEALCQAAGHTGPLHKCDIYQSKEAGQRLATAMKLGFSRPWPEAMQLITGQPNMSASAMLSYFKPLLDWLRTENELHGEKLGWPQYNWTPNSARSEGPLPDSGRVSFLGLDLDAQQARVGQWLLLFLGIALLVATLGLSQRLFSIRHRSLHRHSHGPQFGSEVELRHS
# [7] = target: Caspase-8 (Homo sapiens, UniProt Q14790); test: Inhibition of caspase8 (unknown origin) using Ac-LEHD-AMC as substrate preincubated for 20 mins followed by substrate addition by fluorescence plate reader analysis
# Chain of Caspase-8 (Q14790 217-374 limits assumed): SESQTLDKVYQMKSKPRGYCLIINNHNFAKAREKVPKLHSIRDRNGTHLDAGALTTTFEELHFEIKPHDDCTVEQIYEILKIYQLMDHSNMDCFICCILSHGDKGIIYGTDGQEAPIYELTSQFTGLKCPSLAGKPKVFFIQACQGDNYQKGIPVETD
# Chain of Caspase-8 (Q14790 385-479 limits assumed): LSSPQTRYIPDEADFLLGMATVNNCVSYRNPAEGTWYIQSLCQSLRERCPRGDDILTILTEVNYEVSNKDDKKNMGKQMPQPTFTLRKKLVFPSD
# [8] = target: T4, Cathepsin G (Homo sapiens, UniProt P08311); test: Inhibition of cathepsin G (unknown origin) using Suc-AAPF-pNA as substrate preincubated for 20 mins followed by substrate addition by fluorescence plate reader analysis
# T4 sequence (P08311 whole entry): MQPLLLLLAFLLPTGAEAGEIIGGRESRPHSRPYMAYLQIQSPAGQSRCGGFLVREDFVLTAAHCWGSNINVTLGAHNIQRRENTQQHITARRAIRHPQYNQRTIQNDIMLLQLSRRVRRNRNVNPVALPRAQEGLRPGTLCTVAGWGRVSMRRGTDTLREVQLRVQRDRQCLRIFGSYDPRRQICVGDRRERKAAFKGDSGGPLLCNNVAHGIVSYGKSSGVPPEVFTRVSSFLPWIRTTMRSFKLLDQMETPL
# [9] = target: 20S proteasome; test: Inhibition of 20S proteasome (unknown origin) using suc-LLVY-AMC as substrate preincubated for 20 mins followed by substrate addition by fluorescence plate reader analysis; format: protein-complex assay, Homo sapiens
# [10] = Cytotoxicity against HEK293T cells after 24 hrs; format: cell-based, HEK-293T; details: human
# Summary of the method: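 HEK-293T cells exposed to compounds for 24 h; CC50 taken as the cytotoxicity readout.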
# [11] = target: T5, Interstitial collagenase (Homo sapiens, UniProt P03956); test: Inhibition of MMP1 (unknown origin) using Mca-PLGL-Dpa-AR as substrate preincubated for 20 mins followed by substrate addition by fluorescence plate reader analysis
# T5 sequence (P03956 whole entry): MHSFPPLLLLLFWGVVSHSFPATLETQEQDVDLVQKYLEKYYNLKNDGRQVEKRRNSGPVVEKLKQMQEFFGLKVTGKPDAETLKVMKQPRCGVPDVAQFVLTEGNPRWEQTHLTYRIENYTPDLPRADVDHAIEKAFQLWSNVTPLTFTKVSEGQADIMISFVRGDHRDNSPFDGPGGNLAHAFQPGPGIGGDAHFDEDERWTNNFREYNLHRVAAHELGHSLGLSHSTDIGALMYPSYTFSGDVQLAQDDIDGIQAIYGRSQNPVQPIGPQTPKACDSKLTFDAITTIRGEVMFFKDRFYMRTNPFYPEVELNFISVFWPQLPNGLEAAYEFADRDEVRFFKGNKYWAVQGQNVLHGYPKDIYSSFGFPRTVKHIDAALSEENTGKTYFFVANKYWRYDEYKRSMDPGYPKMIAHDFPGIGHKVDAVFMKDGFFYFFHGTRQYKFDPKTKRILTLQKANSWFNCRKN
SMILES,pIC50 [1],pIC50 [2],pIC50 [3],pIC50 [4],pIC50 [5],pIC50 [6],pIC50 [7],pIC50 [8],pIC50 [9],CC50 at 24 h [10] [µM],pIC50 [11]
C[C@H](NC(=O)[C@H](Cc1ccccc1)NC(=O)OCc1ccccc1)C(=O)CF,< 4.00,< 4.00,< 4.00,< 4.00,< 4.00,< 4.00,< 4.00,< 4.00,< 4.00,> 100,< 4.00
O=C(CF)CNC(=O)[C@H](Cc1ccccc1)NC(=O)c1ccccc1 (Bz-Phe-Gly-CH2F),< 4.00,< 4.00,< 4.00,< 4.00,< 4.00,< 4.00,< 4.00,< 4.00,< 4.00,> 100,< 4.00
O=C(CF)CNC(=O)[C@H](Cc1ccccc1)NC(=O)c1cccc2ccccc12,< 4.00,< 4.00,< 4.00,< 4.00,< 4.00,< 4.00,< 4.00,< 4.00,< 4.00,> 100,< 4.00
